The source of these data is ChEMBL document CHEMBL1765089, “A class of 5-benzylidene-2-phenylthiazolinones with high potency as direct 5-lipoxygenase inhibitors” (J Med Chem, 2011).

For assay [1], the target named is T1, Polyunsaturated fatty acid 5-lipoxygenase (Homo sapiens, UniProt P09917).
T1 sequence (P09917 whole entry): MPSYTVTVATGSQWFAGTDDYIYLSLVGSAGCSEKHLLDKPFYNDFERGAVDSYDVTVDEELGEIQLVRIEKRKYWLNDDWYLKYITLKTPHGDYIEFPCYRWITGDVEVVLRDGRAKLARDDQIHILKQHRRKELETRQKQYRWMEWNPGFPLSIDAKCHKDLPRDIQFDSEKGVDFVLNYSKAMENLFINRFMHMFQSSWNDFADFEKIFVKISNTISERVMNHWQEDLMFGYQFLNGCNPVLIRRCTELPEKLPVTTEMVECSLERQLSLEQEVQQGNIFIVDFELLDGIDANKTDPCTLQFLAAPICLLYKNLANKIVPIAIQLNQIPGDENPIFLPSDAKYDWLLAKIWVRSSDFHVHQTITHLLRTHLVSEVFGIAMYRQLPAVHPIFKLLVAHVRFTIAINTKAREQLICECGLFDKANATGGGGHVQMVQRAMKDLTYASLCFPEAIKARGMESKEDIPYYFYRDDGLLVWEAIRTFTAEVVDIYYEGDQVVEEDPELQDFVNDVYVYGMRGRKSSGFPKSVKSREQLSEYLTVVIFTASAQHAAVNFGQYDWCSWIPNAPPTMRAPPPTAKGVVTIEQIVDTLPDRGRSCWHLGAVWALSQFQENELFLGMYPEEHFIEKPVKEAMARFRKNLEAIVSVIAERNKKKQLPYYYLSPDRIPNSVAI
As to the kind of experiment: Inhibition of 5-lipoxygenase in human polymorphonuclear leukocytes assessed as inhibition of LTB4 production preincubated for 15 mins measured after 10 mins by HPLC method. The settings on record: pooled result: one value given for 2 cell lines, strains, targets or settings. Type of assay: cell-based. An outline of the steps: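 Isolated intact human polymorphonuclear leukocytes were preincubated with compound, then stimulated with 2.5 μM ionophore A23187 plus exogenous arachidonic acid (20 μM) to bypass cPLA₂ substrate supply. Three increasing concentrations were tested in three to five independent experiments and normalized to DMSO control. IC₅₀ was read by linear interpolation around 50% activity, reported as mean with SEM.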

Assay [2] has as its target T1, Polyunsaturated fatty acid 5-lipoxygenase. As to the kind of experiment: Inhibition of 5-lipoxygenase in S100 supernatant assessed as inhibition of LTB4 production preincubated for 15 mins measured after 10 mins by HPLC method. The method in brief: (§1)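 Cell-free assay using the 100000g supernatant (S100) of human PMNL homogenates. Samples were preincubated with compound, then 5-LO product formation was started with 1 mM CaCl₂ plus 20 μM arachidonic acid. Three increasing concentrations were tested in three to five independent experiments and normalized to DMSO control. IC₅₀ was estimated by linear interpolation around 50% activity.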

Assay [3] shares this target. As to the kind of experiment: Inhibition of 5-lipoxygenase in S100 supernatant assessed as inhibition of (5(S)-hydroperoxy-6-trans-8,11,14-cis-eicosatetraenoic acid production preincubated for 15 mins measured after 10 mins by HPLC method. The method in brief:
as §1

In assay [4] the target is T2, Polyunsaturated fatty acid 5-lipoxygenase (Homo sapiens) (UniProt P09917).
T2 sequence (whole entry): T1 sequence (P09917 whole entry)
The assay is described as follows: Inhibition of 5-lipoxygenase in human polymorphonuclear leukocytes assessed as residual activity at 30 uM relative to control. Type of assay: cell-based. An outline of the steps: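 Intact isolated human PMNL were preincubated with compound, then 5-LO product formation was elicited with 2.5 μM A23187 and 20 μM exogenous arachidonic acid. Activity was expressed relative to DMSO control.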

In assay [5] the target is T2, Polyunsaturated fatty acid 5-lipoxygenase (Homo sapiens). The assay is described as follows: Inhibition of 5-lipoxygenase in S100 supernatant assessed as residual activity at 30 uM relative to control. The method in brief: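 PMNL homogenate 100000g supernatant (S100) was preincubated with compound, then stimulated with 1 mM CaCl₂ and 20 μM arachidonic acid. 5-LO product formation was expressed relative to DMSO control.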

Assay [6] has as its target T1, Polyunsaturated fatty acid 5-lipoxygenase. The assay is described as follows: Inhibition of 5-lipoxygenase.

By pIC50 is commonly meant −log10 of the IC50, conventionally taken in molar units.

pIC50: −log10 of the molar value.

`COc1ccc(/C=C2\SC(c3ccc(Cl)cc3)=NC2=O)cc1`: the pIC50 is 6.55 in assay [1], 7.05 in assay [2] and 7.05 in assay [3].
`COc1ccc(/C=C2\SC(c3ccc(C(C)=O)cc3)=NC2=O)cc1`: the pIC50 in assay [1] was 6.26; in assay [2] it was 6.96; in assay [3], 6.96.
As for `O=C1N=C(Nc2ccccc2)S/C1=C\c1ccccc1`, the pIC50 in assay [1], in assay [2] and in assay [3] was less than 4.52 in each case. Further, the Activity in assay [4] and in assay [5] was more than 60% each time.
On to `COc1ccc(/C=C2\SC(c3ccc(N)cc3)=NC2=O)cc1`, for which the values for the pIC50 in assay [1], in assay [2] and in assay [3] were 5.71, 6.20 and 6.20, respectively.
Turning to `CCCOc1ccc(/C=C2\SC(N3CCCCCC3)=NC2=O)cc1`, the pIC50 was 4.92 in assay [1], 4.85 in assay [2] and 4.85 in assay [3].
`O=C1N=C(c2ccccc2)S/C1=C\c1c2ccccc2cc2ccccc12`: the values for the pIC50 in assay [1], in assay [2] and in assay [3] were 5.37, 6.52 and 6.52, respectively.
On to `COc1ccc(/C=C2\SC(c3cccc(C(C)=O)c3)=NC2=O)cc1`, for which the results for the pIC50 in assay [1], in assay [2] and in assay [3] were 6.42, 6.89 and 6.89, respectively.
Take `COc1ccc(/C=C2\SC(c3ccccc3)=NC2=O)cc1`: the pIC50 was 6.28 in assay [1], 6.82 in assay [2] and 6.82 in assay [3].
As for `COC(=O)COc1ccc(C2=NC(=O)/C(=C/c3ccc(OC)cc3)S2)cc1`, the negative-log IC50 (pIC50) in assay [1] was 6.07; in assay [2], 6.24; in assay [3], 6.24.
As for `COc1cc(/C=C2\SC(c3ccccc3)=NC2=O)cc(Cl)c1O`, the pIC50 in assay [1] was 5.02; in assay [2], 5.52; in assay [3] it was 5.52.
Take `COc1cc(/C=C2\SC(c3ccccc3)=NC2=O)cc([N+](=O)[O-])c1O`: the pIC50 in assay [1] was 5.36; in assay [2], 5.52; in assay [3], 5.52.
Turning to `COc1ccc(/C=C2\SC(c3ccc(C)cc3)=NC2=O)c(OC)c1`, the figures for the pIC50 in assay [1], in assay [2] and in assay [3] were 5.69, 6.01 and 6.01, respectively.
For `O=C1N=C(c2ccc(Cl)cc2)S/C1=C\c1ccc(O)cc1`, the results for the pIC50 in assay [1], in assay [2] and in assay [3] were 6.40, 6.96 and 6.96, respectively.
In the case of `Cc1ccc(C2=NC(=O)/C(=C/c3cccc(Cl)c3)S2)cc1`, the pIC50 was 6.24 in assay [1], 6.52 in assay [2] and 6.52 in assay [3].
For the molecule `Cc1ccc(/C=C2\SC(Nc3ccc4ccccc4c3)=NC2=O)cc1`, the pIC50 in assay [1], in assay [2] and in assay [3] was less than 4.52 each time. Also, the Activity in assay [4] and in assay [5] was more than 60% throughout.
`CCOc1ccc(/C=C2\SC(c3ccccc3)=NC2=O)cc1`: the figures for the pIC50 in assay [1], in assay [2] and in assay [3] were 5.70, 6.30 and 6.30, respectively.
With `COc1ccc(/C=C2\SC(c3ccc(OC)cc3)=NC2=O)cc1`, the pIC50 in assay [1] is 6.49; in assay [2], 5.40; in assay [3], 5.40.
Regarding `C/C(=C1/SC(O)=NC1=O)c1cc(-c2ccccc2)c(O)c(-c2ccccc2)c1`, in assay [6], the pIC50 was less than 5.00.
With `COc1cccc(/C=C2\SC(c3ccc(C)cc3)=NC2=O)c1O`, the values for the negative logarithm of the IC50 (pIC50) in assay [1], in assay [2] and in assay [3] were 6.10, 5.89 and 5.89, respectively.
In the case of `CCOc1cc(/C=C2\SC(c3ccc(C)cc3)=NC2=O)cc(Cl)c1O`, the figures for the pIC50 in assay [1], in assay [2] and in assay [3] were 5.54, 5.90 and 5.90, respectively.
With `Cc1ccc(C2=NC(=O)/C(=C/C=C/c3ccccc3)S2)cc1`, the pIC50 is 6.40 in assay [1], 6.64 in assay [2] and 6.64 in assay [3].
As for `COc1ccc(/C=C2\SC(c3cccc(F)c3)=NC2=O)cc1`, the values for the pIC50 in assay [1], in assay [2] and in assay [3] were 6.62, 6.92 and 6.92, respectively.
`COc1cc(Cl)cc(/C=C2\SC(c3ccccc3)=NC2=O)c1O`: the pIC50 in assay [1] was 6.19; in assay [2] it was 6.52; in assay [3], 6.52.
Take `O=C1/C(=C/C=C/c2ccco2)S/C(=N\c2ccccc2)N1c1ccccc1`: the pIC50 in assay [1] was 4.52; in assay [2], less than 4.52; in assay [3], less than 4.52. Further, the Activity in assay [4] and in assay [5] was more than 60% each time.
As to `COc1ccc(/C=C2\SC(N3CCCC3)=NC2=O)cc1`, the pIC50 in assay [1], in assay [2] and in assay [3] was less than 4.52 throughout. The Activity in assay [4] and in assay [5] was more than 60% throughout.
Consider `COc1cccc(/C=C2\SC(c3ccccc3)=NC2=O)c1O`, for which the pIC50 was 6.32 in assay [1], 6.27 in assay [2] and 6.27 in assay [3].
In the case of `COc1cc(/C=C2\SC(c3ccc(C)cc3)=NC2=O)cc(Cl)c1O`, the pIC50 in assay [1] is less than 5.00; in assay [2], 5.57; in assay [3], 5.57.
For the molecule `COc1ccc(/C=C2\SC(c3ccc(C)cc3)=NC2=O)c(OC)c1OC`, the pIC50 is 5.61 in assay [1], 6.40 in assay [2] and 6.40 in assay [3].
Regarding `CN(C)c1ccc(/C=C2\SC(N3CCCCC3)=NC2=O)cc1`, the pIC50 was 4.70 in assay [1], less than 4.52 in assay [2] and less than 4.52 in assay [3]. Further, the Activity in assay [4] and in assay [5] was more than 60% each time.
Consider `COC(=O)COc1ccc(/C=C2\SC(c3ccc(C)cc3)=NC2=O)cc1`, for which the values for the pIC50 in assay [1], in assay [2] and in assay [3] were 5.68, 6.72 and 6.72, respectively.
Consider `COc1ccc(OC)c(/C=C2\SC(c3ccc(C)cc3)=NC2=O)c1`, for which the pIC50 is 6.46 in assay [1], 6.89 in assay [2] and 6.89 in assay [3].
Regarding `Cc1ccc(C2=NC(=O)/C(=C/c3ccccc3)S2)cc1`, the pIC50 in assay [1] is 6.14; in assay [2], 6.46; in assay [3], 6.46.
Regarding `COc1ccc(/C=C2\SC(c3ccc(O)cc3)=NC2=O)cc1`, the negative logarithm of the IC50 (pIC50) in assay [1] is 5.77; in assay [2], 6.19; in assay [3] it was 6.19.
For the molecule `CC(C)(C)c1ccc(/C=C2\SC(c3ccccc3)=NC2=O)cc1`, the figures for the pIC50 in assay [1], in assay [2] and in assay [3] were 6.04, 6.52 and 6.52, respectively.
As to `COc1ccc(/C=C2\SC(c3ccc(C)cc3)=NC2=O)cc1`, the pIC50 in assay [1] is 6.18; in assay [2] it was 6.52; in assay [3], 6.52.
